Results from ChEMBL document CHEMBL1141800, “Xenia diterpenoids from the formosan soft coral Xenia blumi” (2005).
In brackets after ≈: the same amount, converted by molar mass.

What was measured:
P388 = test: Cytotoxicity against mouse P388 cells; type: functional; conditions: read-out: ED50 (the source's name)
Procedure, shortened: (§1)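 In vitro cytotoxicity assay against cultured HT-29 (human colon adenocarcinoma) and P-388 (mouse lymphocytic leukemia) cells; P-388 line was supplied by an outside academic lab. Potency is reported as ED50 in μg/mL.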

HT-29 = test: Cytotoxicity against human HT-29 cells; type: functional; conditions: read-out: ED50 (the source's name); procedure, shortened: as §1

| Compound | EC50 (P388) [µg/mL] | EC50 (HT-29) [µg/mL] |
| --- | --- | --- |
| COC(=O)[C@@H]1[C@@H](/C(=C\C=C\C(C)(C)O)COC(C)=O)CC[C@@]2(C)C[C@]1(O)CC[C@H]2O | > 20 | > 20 |
| C=C1CC[C@@H]2O[C@@]2(C)CC[C@@H]2/C(=C\C=C\C(C)(C)O)C(=O)OC[C@@H]12 | 6.9 (≈ 20.8 µM) | 8.6 (≈ 25.9 µM) |
| C=C1CC[C@@](C)(C=O)CC[C@@H]2/C(=C\C=C\C(C)(C)O)COC(=O)[C@@H]12 | 3.3 (≈ 9.93 µM) | 4.6 (≈ 13.8 µM) |
| C=C1CC/C=C(\C)CC[C@@H]2/C(=C/C=C/C(C)(C)O)C(=O)OC[C@@H]12 | > 20 | 8.7 (≈ 27.5 µM) |
| C=C1CC(=O)/C=C(/C)CC[C@@H]2/C(=C/C=C/C(C)(C)O)C(=O)OC[C@@H]12 | 0.2 (≈ 0.605 µM) | 0.5 (≈ 1.51 µM) |
| C=C1CC[C@@H]2O[C@@]2(C)CC[C@@H]2C([C@@H](OC(C)=O)[C@H](C=C(C)C)OC(C)=O)=CO[C@H](OC(C)=O)[C@@H]12 | > 20 | > 20 |
| C=C1CC[C@@H]2O[C@@]2(C)CC[C@@H]2/C(=C/C=C/C(C)(C)O)C(=O)OC[C@@H]12 | 4.7 (≈ 14.1 µM) | 5.6 (≈ 16.8 µM) |
| C=C1CC[C@H](O)C(=C)CC[C@@H]2/C(=C\C=C\C(C)(C)O)COC(=O)[C@@H]12 | 3.7 (≈ 11.1 µM) | 4.9 (≈ 14.7 µM) |
